Data reported in ChEMBL document CHEMBL2396571, “Synthesis and biological evaluation of C-glucosides with azulene rings as selective SGLT2 inhibitors for the treatment of type 2 diabetes mellitus: discovery of YM543” (Bioorg Med Chem, 2013).
The source made the active and inactive calls. The rule behind the calls is not given here.

Experiments:
[1] = biological target: T1, Sodium/glucose cotransporter 2 (Homo sapiens, UniProt P31639); assay: Inhibition of human SGLT2 expressed in CHO cells assessed as [14C]-methyl-alpha-D-glucopyranoside accumulation; type: cell-based
T1 sequence (P31639 whole entry): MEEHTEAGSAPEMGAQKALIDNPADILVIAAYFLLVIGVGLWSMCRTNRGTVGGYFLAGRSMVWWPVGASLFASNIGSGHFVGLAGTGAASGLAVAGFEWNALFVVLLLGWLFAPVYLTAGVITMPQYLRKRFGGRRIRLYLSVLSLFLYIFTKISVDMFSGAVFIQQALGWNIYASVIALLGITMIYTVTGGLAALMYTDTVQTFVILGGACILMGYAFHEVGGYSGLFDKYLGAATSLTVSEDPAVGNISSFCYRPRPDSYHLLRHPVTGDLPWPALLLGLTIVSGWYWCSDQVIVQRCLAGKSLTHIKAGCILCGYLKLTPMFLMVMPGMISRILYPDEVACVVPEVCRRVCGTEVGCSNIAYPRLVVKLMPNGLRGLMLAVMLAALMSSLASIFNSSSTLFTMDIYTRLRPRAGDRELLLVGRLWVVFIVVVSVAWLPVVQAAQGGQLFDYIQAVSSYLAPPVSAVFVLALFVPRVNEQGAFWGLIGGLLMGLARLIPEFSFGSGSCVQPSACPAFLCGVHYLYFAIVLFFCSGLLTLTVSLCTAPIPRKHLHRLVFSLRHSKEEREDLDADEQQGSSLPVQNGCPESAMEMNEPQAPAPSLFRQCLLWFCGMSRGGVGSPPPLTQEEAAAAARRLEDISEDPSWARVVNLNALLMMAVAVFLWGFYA

Homo sapiens = species on record: Homo sapiens; assay: Selectivity ratio of IC50 for human SGLT1 to IC50 for human SGLT2
[2] = Cmax in Sprague-Dawley rat at 3 mg/kg, po; type: ADME, organism-based; parameters: dose 3 mg/kg, route oral; conditions: in vivo
Procedure, shortened: (§1)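 Male Sprague–Dawley rats, bought at 5–7 weeks of age. A single 1.0 mg/kg intravenous dose or a single 3 mg/kg oral dose was given. Plasma pharmacokinetic parameters were derived: T1/2, CLtot, Vdss, Cmax, Tmax, AUC(0–inf) and oral bioavailability F.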

Mus musculus [3] = assay: Antihyperglycemic activity in KK/Ay type-2 diabetic mouse model assessed as reduction of blood glucose level at 3 mg/kg, po measured for 8 hrs relative to vehicle-treated control; type: functional; parameters: scale not given: the % may be the effect or the level left
Procedure, shortened: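 KK/Ay mice in the fed condition were given a single oral dose (0.1–3 mg/kg). Blood glucose was followed over time, and suppression of glucose AUC was calculated relative to vehicle. Mean ± SEM, 6 animals per group.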

[4] = Oral bioavailability in Sprague-Dawley rat at 3 mg/kg; type: ADME, organism-based; conditions: in vivo; procedure, shortened: as §1
Rattus norvegicus [5] = assay: Volume of distribution at steady state in Sprague-Dawley rat at 1 mg/kg, iv; type: ADME, organism-based; parameters: dose 1 mg/kg, route intravenous; conditions: in vivo; procedure, shortened: as §1
Mus musculus [6] = assay: Antihyperglycemic activity in KK/Ay type-2 diabetic mouse model assessed as increase in urinary glucose excretion at => 0.3 mg/kg, po measured over 12 hrs; type: functional, organism-based; parameters: dose 0.3 mg/kg; conditions: Urine
[7] = Half life in Sprague-Dawley rat at 3 mg/kg, po; type: ADME, organism-based; parameters: dose 3 mg/kg, route oral; conditions: in vivo; procedure, shortened: as §1
[8] = Tmax in Sprague-Dawley rat at 3 mg/kg, po; type: ADME, organism-based; parameters: dose 3 mg/kg, route oral; conditions: in vivo; procedure, shortened: as §1
[9] = Ratio of drug level in kidney to plasma in Sprague-Dawley rat at 1 mg/kg, iv and 3 mg/kg, po; type: ADME, organism-based
Procedure, shortened: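 Male Sprague–Dawley rats received a single 1.0 mg/kg iv or a single 3 mg/kg oral dose. Drug concentration in kidney was compared with that in plasma.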

[10] = AUC (0 to infinity) in Sprague-Dawley rat at 1 mg/kg, iv; type: ADME, organism-based; parameters: time infinity, dose 1 mg/kg, route intravenous; conditions: plasma; procedure, shortened: as §1
Mus musculus [11] = assay: Antihyperglycemic activity in po dosed KK/Ay type-2 diabetic mouse model assessed as increase in urinary glucose excretion measured over 24 hrs; type: functional, organism-based; conditions: Urine
[12] = Half life in Sprague-Dawley rat at 1 mg/kg, iv; type: ADME, organism-based; parameters: dose 1 mg/kg, route intravenous; conditions: in vivo; procedure, shortened: as §1
Rattus norvegicus [13] = assay: Antihyperglycemic activity in streptozotocin-induced type-1 diabetes mellitus rat model assessed as reduction of blood glucose level at 0.1 to 3 mg/kg, po measured for 8 hrs

Q: With `COc1ccc([C@@H]2O[C@H](CO)[C@@H](O)[C@H](O)[C@H]2O)cc1Cc1cc2cccccc-2c1` as the molecule, how does the IC50 [1] read?
A: The IC50 was 0.017 µM.

Q: What about the Ratio IC50 (Homo sapiens) of the same molecule?
A: The Ratio IC50 was 35.

Q: For `CC(=O)c1c(Cc2cccc([C@@H]3O[C@H](CO)[C@@H](O)[C@H](O)[C@H]3O)c2)cc2cccccc1-2`, which IC50 [1] is on record?
A: The IC50 was 12 µM.

Q: And the Ratio IC50 (Homo sapiens)?
A: The Ratio IC50 was > 0.8.

Q: With `OC[C@H]1O[C@@H](c2ccc(F)c(Cc3cc4cccccc-4c3)c2)[C@H](O)[C@@H](O)[C@@H]1O` as the molecule, how does the IC50 [1] read?
A: The IC50 was 0.014 µM.

Q: And the Ratio IC50 (Homo sapiens)?
A: Its Ratio IC50 is 610.

Q: Which Cmax [2] does the source give for `OC[C@H]1O[C@@H](c2cc(Cc3cc4cccccc-4c3)ccc2O)[C@H](O)[C@@H](O)[C@@H]1O` [YM-543 FREE ACID] here?
A: The Cmax was 101 ng/mL.

Q: What about the Activity (Mus musculus [3]) of the same molecule?
A: Its Activity is 56%.

Q: And the bioavailability [4]?
A: Its bioavailability is 29%.

Q: What about the Vdss (Rattus norvegicus [5]) of the same molecule?
A: The Vdss was 3.36 L/kg.

Q: What about the Activity (Mus musculus [6]) of the same molecule?
A: Its Activity is “Active”.

Q: What about the half-life [7] of the same molecule?
A: Its half-life is 78 min.

Q: What about the Tmax [8] of the same molecule?
A: The Tmax was 30 min.

Q: What about the Kp [9] of the same molecule?
A: The Kp was 23.

Q: And the AUC(0-inf) [10]?
A: The AUC(0-inf) was 403 ng·h/mL.

Q: And the Activity (Mus musculus [11])?
A: The Activity was “Dose-dependent effect”.

Q: And the half-life [12]?
A: Its half-life is 54 min.

Q: And the Ratio IC50 (Homo sapiens)?
A: The Ratio IC50 was 280.

Q: What about the Activity (Rattus norvegicus [13]) of the same molecule?
A: The Activity was “Active”.

Q: With `Cc1cc(Cc2cccc([C@@H]3O[C@H](CO)[C@@H](O)[C@H](O)[C@H]3O)c2)c2cccccc1-2` as the molecule, how does the IC50 [1] read?
A: The IC50 was 44 µM.

Q: For `CCc1c(Cc2cccc([C@@H]3O[C@H](CO)[C@@H](O)[C@H](O)[C@H]3O)c2)cc2cccccc1-2`, which IC50 [1] is on record?
A: The IC50 was 5.2 µM.

Q: And the Ratio IC50 (Homo sapiens)?
A: The Ratio IC50 was > 1.9.

Q: For `OC[C@H]1O[C@@H](c2cccc(Cc3cc4cccccc-4c3Cc3ccccc3)c2)[C@H](O)[C@@H](O)[C@@H]1O`, which IC50 [1] is on record?
A: The IC50 was 0.97 µM.

Q: What about the Ratio IC50 (Homo sapiens) of the same molecule?
A: Its Ratio IC50 is > 10.

Q: Which Ratio IC50 (Homo sapiens) does the source give for `OC[C@H]1O[C@@H](c2cccc(Cc3ccc4cccc-4cc3)c2)[C@H](O)[C@@H](O)[C@@H]1O` here?
A: Its Ratio IC50 is 230.

Q: With `COc1ccc(Cc2cc3cccccc-3c2)cc1[C@@H]1O[C@H](CO)[C@@H](O)[C@H](O)[C@H]1O` as the molecule, how does the Ratio IC50 (Homo sapiens) read?
A: Its Ratio IC50 is 2100.

Q: For `OC[C@H]1O[C@@H](c2cccc(Cc3cc4cccccc-4c3)c2)[C@H](O)[C@@H](O)[C@@H]1O`, which Ratio IC50 (Homo sapiens) is on record?
A: Its Ratio IC50 is 590.

Q: For `OC[C@H]1O[C@@H](c2cc(Cc3cc4cccccc-4c3)ccc2Cl)[C@H](O)[C@@H](O)[C@@H]1O`, which IC50 [1] is on record?
A: The IC50 was 0.07 µM.

Q: And the Ratio IC50 (Homo sapiens)?
A: Its Ratio IC50 is 200.

Q: For `OC[C@H]1O[C@@H](c2cc(Cc3cc4cccccc-4c3)ccc2F)[C@H](O)[C@@H](O)[C@@H]1O`, which IC50 [1] is on record?
A: The IC50 was 0.039 µM.

Q: And the Ratio IC50 (Homo sapiens)?
A: The Ratio IC50 was 123.

Q: With `OC[C@H]1O[C@@H](c2ccc(Cl)c(Cc3cc4cccccc-4c3)c2)[C@H](O)[C@@H](O)[C@@H]1O` as the molecule, how does the IC50 [1] read?
A: Its IC50 is 0.0079 µM.

Q: And the Ratio IC50 (Homo sapiens)?
A: Its Ratio IC50 is 140.
